Measurements reported in ChEMBL document CHEMBL4715736, “Identification of anticancer agents based on the thieno[2,3-b]pyridine and 1H-pyrazole molecular scaffolds” (2016).

Legend:
Assay type in all cases: functional
Settings in all cases: read-out: Activity
OVCAR-8 = test: Growth inhibition of human OVCAR-8 cells assessed as cell growth at 10 uM incubated for 48 hrs by sulforhodamine B assay relative to control
Procedure, shortened: (§1)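 Run by the NCI Developmental Therapeutics Program as part of its 60-line human tumour panel. Each compound tested at a single 10 µM dose. Growth expressed as % relative to untreated control cells (100%).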

SF-295 = test: Growth inhibition of human SF-295 cells assessed as cell growth at 10 uM incubated for 48 hrs by sulforhodamine B assay relative to control; procedure, shortened: as §1
CCRF-CEM = test: Growth inhibition of human CCRF-CEM cells assessed as cell growth at 10 uM incubated for 48 hrs by sulforhodamine B assay relative to control
Procedure, shortened: (§2)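 NCI Developmental Therapeutics Program NCI60 panel. Compounds that were active in the 10 µM one-dose screen went on to dose–response testing. Growth at each concentration is expressed relative to untreated control (100%). GI50 (concentration giving 50% of maximal inhibition of proliferation) and TGI (concentration giving total growth inhibition) were derived from the curves.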

COLO 205 = test: Growth inhibition of human COLO 205 cells assessed as cell growth at 10 uM incubated for 48 hrs by sulforhodamine B assay relative to control; procedure, shortened: as §2
DU-145 = test: Growth inhibition of human DU-145 cells assessed as cell growth at 10 uM incubated for 48 hrs by sulforhodamine B assay relative to control; procedure, shortened: as §2
IGROV-1 = test: Growth inhibition of human IGROV-1 cells assessed as cell growth at 10 uM incubated for 48 hrs by sulforhodamine B assay relative to control
Procedure, shortened: (§3)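 Submitted to the NCI Developmental Therapeutics Program for the NCI60 human tumour cell line panel. First screen at a single 10 µM concentration. Read-out is growth relative to untreated control cells set at 100%.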

NCI-H23 = test: Growth inhibition of human NCI-H23 cells assessed as cell growth at 10 uM incubated for 48 hrs by sulforhodamine B assay relative to control; procedure, shortened: as §3
RPMI-8226 = test: Growth inhibition of human RPMI-8226 cells assessed as cell growth at 10 uM incubated for 48 hrs by sulforhodamine B assay relative to control; procedure, shortened: as §1
SK-MEL-28 = test: Growth inhibition of human SK-MEL-28 cells assessed as cell growth at 10 uM incubated for 48 hrs by sulforhodamine B assay relative to control; procedure, shortened: as §1
OVCAR-3 = test: Growth inhibition of human OVCAR-3 cells assessed as cell growth at 10 uM incubated for 48 hrs by sulforhodamine B assay relative to control; procedure, shortened: as §1
MDA-MB-231 = test: Growth inhibition of human MDA-MB-231 cells assessed as cell growth at 10 uM incubated for 48 hrs by sulforhodamine B assay relative to control; procedure, shortened: as §3
OVCAR-5 = test: Growth inhibition of human OVCAR-5 cells assessed as cell growth at 10 uM incubated for 48 hrs by sulforhodamine B assay relative to control; procedure, shortened: as §1
HCC 2998 = test: Growth inhibition of human HCC 2998 cells assessed as cell growth at 10 uM incubated for 48 hrs by sulforhodamine B assay relative to control; procedure, shortened: as §2
SW-620 = test: Growth inhibition of human SW-620 cells assessed as cell growth at 10 uM incubated for 48 hrs by sulforhodamine B assay relative to control; procedure, shortened: as §1
NCI-H322M = test: Growth inhibition of human NCI-H322M cells assessed as cell growth at 10 uM incubated for 48 hrs by sulforhodamine B assay relative to control; procedure, shortened: as §3
T47D = test: Growth inhibition of human T47D cells assessed as cell growth at 10 uM incubated for 48 hrs by sulforhodamine B assay relative to control; procedure, shortened: as §1
MDA-MB-435 = test: Growth inhibition of human MDA-MB-435 cells assessed as cell growth at 10 uM incubated for 48 hrs by sulforhodamine B assay relative to control; procedure, shortened: as §3
SF-539 = test: Growth inhibition of human SF-539 cells assessed as cell growth at 10 uM incubated for 48 hrs by sulforhodamine B assay relative to control; procedure, shortened: as §1
Hs-578T = test: Growth inhibition of human Hs-578T cells assessed as cell growth at 10 uM incubated for 48 hrs by sulforhodamine B assay relative to control; procedure, shortened: as §3
NCI/ADR-RES = test: Growth inhibition of human NCI/ADR-RES cells assessed as cell growth at 10 uM incubated for 48 hrs by sulforhodamine B assay relative to control; procedure, shortened: as §3
SF-268 = test: Growth inhibition of human SF-268 cells assessed as cell growth at 10 uM incubated for 48 hrs by sulforhodamine B assay relative to control; procedure, shortened: as §1
K562 = test: Growth inhibition of human K562 cells assessed as cell growth at 10 uM incubated for 48 hrs by sulforhodamine B assay relative to control; procedure, shortened: as §3
PC-3 = test: Growth inhibition of human PC-3 cells assessed as cell growth at 10 uM incubated for 48 hrs by sulforhodamine B assay relative to control; procedure, shortened: as §1
HL-60(TB) = test: Growth inhibition of human HL-60(TB) cells assessed as cell growth at 10 uM incubated for 48 hrs by sulforhodamine B assay relative to control
Procedure, shortened: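 Screened by the NCI Developmental Therapeutics Program on its panel of 60 human tumour cell lines. Compounds were first tested at a single 10 µM dose, and compounds active there went to dose-response curves. Growth is expressed relative to untreated control (100%). GI50 (50% of maximal proliferation inhibition) and TGI (total growth inhibition) were derived from the dose-response data.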

A549 = test: Growth inhibition of human A549/ATCC cells assessed as cell growth at 10 uM incubated for 48 hrs by sulforhodamine B assay relative to control; procedure, shortened: as §2
LOX IMVI = test: Growth inhibition of human LOX IMVI cells assessed as cell growth at 10 uM incubated for 48 hrs by sulforhodamine B assay relative to control; procedure, shortened: as §3
ACHN = test: Growth inhibition of human ACHN cells assessed as cell growth at 10 uM incubated for 48 hrs by sulforhodamine B assay relative to control
Procedure, shortened: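 NCI Developmental Therapeutics Program NCI60 human tumour cell line panel, one-dose primary screen with every compound at 10 µM. Growth is expressed as % of untreated control cells (100%).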

MCF7 = test: Growth inhibition of human MCF7 cells assessed as cell growth at 10 uM incubated for 48 hrs by sulforhodamine B assay relative to control; procedure, shortened: as §3
HOP-92 = test: Growth inhibition of human HOP-92 cells assessed as cell growth at 10 uM incubated for 48 hrs by sulforhodamine B assay relative to control; procedure, shortened: as §3
MDA-MB-468 = test: Growth inhibition of human MDA-MB-468 cells assessed as cell growth at 10 uM incubated for 48 hrs by sulforhodamine B assay relative to control; procedure, shortened: as §3
UACC-62 = test: Growth inhibition of human UACC-62 cells assessed as cell growth at 10 uM incubated for 48 hrs by sulforhodamine B assay relative to control; procedure, shortened: as §1
OVCAR-4 = test: Growth inhibition of human OVCAR-4 cells assessed as cell growth at 10 uM incubated for 48 hrs by sulforhodamine B assay relative to control; procedure, shortened: as §1

| SMILES | growth at 10 µM (OVCAR-8) [%] | growth at 10 µM (SF-295) [%] | growth at 10 µM (CCRF-CEM) [%] | growth at 10 µM (COLO 205) [%] | growth at 10 µM (DU-145) [%] | growth at 10 µM (IGROV-1) [%] | growth at 10 µM (NCI-H23) [%] | growth at 10 µM (RPMI-8226) [%] | growth at 10 µM (SK-MEL-28) [%] | growth at 10 µM (OVCAR-3) [%] | growth at 10 µM (MDA-MB-231) [%] | growth at 10 µM (OVCAR-5) [%] | growth at 10 µM (HCC 2998) [%] | growth at 10 µM (SW-620) [%] | growth at 10 µM (NCI-H322M) [%] | growth at 10 µM (T47D) [%] | growth at 10 µM (MDA-MB-435) [%] | growth at 10 µM (SF-539) [%] | growth at 10 µM (Hs-578T) [%] | growth at 10 µM (NCI/ADR-RES) [%] | other results |
| --- | --- | --- | --- | --- | --- | --- | --- | --- | --- | --- | --- | --- | --- | --- | --- | --- | --- | --- | --- | --- | --- |
| Nc1c(C(=O)N(c2ccccc2)c2ccccc2)sc2nc3c(cc12)C(=O)CCC3 | 105 | 107 | 96.1 | 109 | 68.6 | 103 | 101 | 94.8 | 116 | 107 | 85.9 | 130 | 116 | 89.3 | 102 | 99.5 | 110 | 81.7 | 92.3 | 101 | growth at 10 µM (SF-268): 99.8%; growth at 10 µM (K562): 113%; growth at 10 µM (PC-3): 103%; growth at 10 µM (HL-60(TB)): 105%; growth at 10 µM (A549): 90.2%; growth at 10 µM (LOX IMVI): 94.3%; growth at 10 µM (ACHN): 110%; growth at 10 µM (MCF7): 99.6%; growth at 10 µM (HOP-92): 103%; growth at 10 µM (MDA-MB-468): 106%; growth at 10 µM (UACC-62): 109% |
| CC(=O)c1ccc2c(N)c(C(=O)Nc3ccccc3)sc2n1 | 100 | 108 | 101 | 105 | 107 | 113 | 99.2 | 89 | 108 | 119 | 112 | 113 | 106 | 99.4 | 114 | 93.7 | 106 | 97 | 106 | 103 | growth at 10 µM (SF-268): 112%; growth at 10 µM (K562): 95%; growth at 10 µM (PC-3): 97.4%; growth at 10 µM (HL-60(TB)): 108%; growth at 10 µM (A549): 89%; growth at 10 µM (LOX IMVI): 105%; growth at 10 µM (OVCAR-4): 84.2%; growth at 10 µM (ACHN): 102%; growth at 10 µM (MCF7): 96.8%; growth at 10 µM (HOP-92): 74%; growth at 10 µM (MDA-MB-468): 87.4%; growth at 10 µM (UACC-62): 115% |
